Key:
Multiple ascending dose = format: in vivo, human; details: for Accumulation in plasma exposure (AUC): approximate
In short: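 Healthy subjects were randomized to test compound or placebo by oral immediate-release capsule in the fasted state. In Cohorts 1–2 (2:1), 50 µg QD escalated to 100, 200, 300 and 400 µg every sixth day if tolerated. In Cohort 3 (4:1), 10 µg BID escalated to 20, 30, 40, 50 and 70 µg. K₂EDTA blood was drawn pre-dose and 0.25–24 h post-dose.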

healthy subjects = assay: Single ascending dose; format: in vivo, human
In short: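 Subjects received a single oral dose of test compound or identical-appearing placebo capsule and were kept as in-patients. Over seven days, adverse events, vital signs, 12-lead ECG and safety labs (serum chemistry, hematology, urinalysis) were assessed at multiple time points. Data were summarized descriptively by treatment group.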

[1] = 10 µg BID, steady state, n = 20, mean (SD)
[2] = 30 µg QD, steady state, n = 3, mean (SD)
[3] = 40 µg BID, steady state, n = 9, mean (SD)
[4] = 50 µg BID, steady state, n = 6, mean (SD)
[5] = 50 µg QD, steady state, n = 16, mean (SD)
[6] = 100 µg QD, steady state, n = 7, mean (SD)
[7] = 300 µg QD, steady state, single subject
[8] = 400 µg QD, near steady-state (Day 21, first day at this dose), single subject
[9] = total ralinepag, all single doses, n = 24

O=C(O)COC[C@H]1CC[C@H](COC(=O)N(c2ccccc2)c2ccc(Cl)cc2)CC1 [ralinepag]
Mean steady-state accumulation of total plasma exposure (AUC) (Multiple ascending dose; 10 µg BID): 2.64 fold
Accumulation ratio Rac(Cmax) (Multiple ascending dose; [1]): 2.07 (0.40)
PTR (peak-to-trough plasma concentration ratio) (Multiple ascending dose; [1]): 2.04 (0.32)
PTR (peak-to-trough plasma concentration ratio) (Multiple ascending dose; 20 µg BID, steady state, n = 20, mean (SD)): 1.97 (0.26)
PTR (peak-to-trough plasma concentration ratio) (Multiple ascending dose; 30 µg BID, steady state, n = 10, mean (SD)): 1.95 (0.22)
Ctrough,ss (Multiple ascending dose; [2]): 0.72 (0.20) ng/mL
PTR (peak-to-trough plasma concentration ratio) (Multiple ascending dose; [2]): 3.34 (1.20)
Ctrough,ss (Multiple ascending dose; [3]): 1.51 (0.57) ng/mL
PTR (peak-to-trough plasma concentration ratio) (Multiple ascending dose; [3]): 2.28 (0.40)
Ctrough,ss (Multiple ascending dose; [4]): 2.32 (0.78) ng/mL
PTR (peak-to-trough plasma concentration ratio) (Multiple ascending dose; [4]): 2.00 (0.43)
Mean EHL (Multiple ascending dose; 50 µg QD): 18.4 h
Mean steady-state accumulation of total plasma exposure (AUC) (Multiple ascending dose; 50 µg QD): 1.69 fold
Accumulation ratio Rac(AUC) (Multiple ascending dose; [5]): 1.69 (0.24)
Accumulation ratio Rac(Cmax) (Multiple ascending dose; [5]): 1.54 (0.31)
Ctrough,ss (Multiple ascending dose; [5]): 0.76 (0.37) ng/mL
PTR (peak-to-trough plasma concentration ratio) (Multiple ascending dose; [5]): 4.33 (2.12)
PTR (peak-to-trough plasma concentration ratio) (Multiple ascending dose; 70 µg BID, steady state, single subject): 2.36
Ctrough,ss (Multiple ascending dose; [6]): 1.39 (0.68) ng/mL
PTR (peak-to-trough plasma concentration ratio) (Multiple ascending dose; [6]): 4.49 (2.66)
Ctrough,ss (Multiple ascending dose; [7]): 5.14 ng/mL
PTR (peak-to-trough plasma concentration ratio) (Multiple ascending dose; [7]): 3.42
Ctrough,ss (Multiple ascending dose; [8]): 6.13 ng/mL
PTR (peak-to-trough plasma concentration ratio) (Multiple ascending dose; [8]): 3.70
Dose proportionality of Cmax,ss, Ctrough,ss and AUC0–τ,ss (Multiple ascending dose; 10–50 µg BID dose range): approximately dose proportional
Dose proportionality of Cmax,ss, Ctrough,ss and AUC0–τ,ss (Multiple ascending dose; 50–300 µg QD dose range): approximately dose-proportional
Accumulation in plasma exposure (AUC) (Multiple ascending dose; BID (Q12 hours) dosing): ~2.6 fold
Steady-state peak-to-trough ratio, range across doses (Multiple ascending dose; BID dosing, Cohort 3): 1.95–2.36
Accumulation in plasma exposure (AUC) (Multiple ascending dose; QD (Q24 hours) dosing): ~1.7 fold
Steady-state peak-to-trough ratio, range across doses (Multiple ascending dose; QD dosing, Cohorts 1 and 2 combined): 3.34–4.49
Half-life (Multiple ascending dose; both, human, plasma, oral): 17.5 to 18.4 h
AUC (Multiple ascending dose; human, plasma, oral, 10 ug, AUC0–τ, 10 µg BID, Study Day 1 (non-steady-state), τ 12 h, n = 20, mean (SD)): 0.00251 µg·h/mL
AUC (Multiple ascending dose; human, plasma, oral, 10 ug, AUC0–τ,ss, 10 µg BID, steady state, τ 12 h, n = 20, mean (SD)): 0.00668 µg·h/mL
Cmax (Multiple ascending dose; human, plasma, oral, 10 ug, Cmax, 10 µg BID, Study Day 1 (non-steady-state), n = 20, mean (SD)): 0.412 ng/mL
Cmax (Multiple ascending dose; human, plasma, oral, 10 ug, Cmax,ss, 10 µg BID, steady state, n = 20, mean (SD)): 0.86 ng/mL
Tmax (Multiple ascending dose; human, plasma, oral, 10 ug, Tmax, 10 µg BID, Study Day 1 (non-steady-state), n = 20, median (min–max)): 1 h
Tmax (Multiple ascending dose; human, plasma, oral, 10 ug, Tmax,ss, 10 µg BID, steady state, n = 20, median (min–max)): 1 h
Cmax (Multiple ascending dose; human, plasma, oral, 20 ug, Cmax,ss, 20 µg BID, steady state, n = 20, mean (SD)): 1.8 ng/mL
AUC (Multiple ascending dose; human, plasma, oral, 30 ug, AUC0-τ,ss, 30 µg QD, steady state, τ 24 h, n = 3, mean (SD)): 0.0248 µg·h/mL
Cmax (Multiple ascending dose; human, plasma, oral, 30 ug, Cmax,ss, 30 µg BID, steady state, n = 10, mean (SD)): 2.12 ng/mL
Cmax (Multiple ascending dose; human, plasma, oral, 30 ug, Cmax,ss, 30 µg QD, steady state, n = 3, mean (SD)): 2.29 ng/mL
Tmax (Multiple ascending dose; human, plasma, oral, 30 ug, Tmax,ss, 30 µg QD, steady state, n = 3, median (min – max)): 1 h
Cmax (Multiple ascending dose; human, plasma, oral, 40 ug, Cmax,ss, 40 µg BID, steady state, n = 9, mean (SD)): 3.31 ng/mL
AUC (Multiple ascending dose; human, plasma, oral, 50 ug, AUC0-τ, 50 µg QD, Study Day 1 (non-steady-state), τ 24 h, n = 20, mean (SD)): 0.0159 µg·h/mL
AUC (Multiple ascending dose; human, plasma, oral, 50 ug, AUC0-τ,ss, 50 µg QD, steady state, τ 24 h, n = 16, mean (SD)): 0.0262 µg·h/mL
AUC (Multiple ascending dose; human, plasma, oral, 50 ug, AUC0–τ,ss, 50 µg BID, steady state, τ 12 h, n = 6, mean (SD)): 0.036 µg·h/mL
Cmax (Multiple ascending dose; human, plasma, oral, 50 ug, Cmax, 50 µg QD, Study Day 1 (non-steady-state), n = 20, mean (SD)): 1.88 ng/mL
Cmax (Multiple ascending dose; human, plasma, oral, 50 ug, Cmax,ss, 50 µg BID, steady state, n = 6, mean (SD)): 4.43 ng/mL
Cmax (Multiple ascending dose; human, plasma, oral, 50 ug, Cmax,ss, 50 µg QD, steady state, n = 16, mean (SD)): 2.74 ng/mL
Tmax (Multiple ascending dose; human, plasma, oral, 50 ug, Tmax, 50 µg QD, Study Day 1 (non-steady-state), n = 20, median (min – max)): 2 h
Tmax (Multiple ascending dose; human, plasma, oral, 50 ug, Tmax,ss, 50 µg BID, steady state, n = 6, median (min–max)): 1.25 h
Tmax (Multiple ascending dose; human, plasma, oral, 50 ug, Tmax,ss, 50 µg QD, steady state, n = 16, median (min – max)): 1.25 h
AUC (Multiple ascending dose; human, plasma, oral, 70 ug, AUC0–τ,ss, 70 µg BID, steady state, τ 12 h, single subject): 0.0252 µg·h/mL
Cmax (Multiple ascending dose; human, plasma, oral, 70 ug, Cmax,ss, 70 µg BID, steady state, single subject): 4.22 ng/mL
Tmax (Multiple ascending dose; human, plasma, oral, 70 ug, Tmax,ss, 70 µg BID, steady state, single subject): 1.5 h
AUC (Multiple ascending dose; human, plasma, oral, 100 ug, AUC0-τ,ss, 100 µg QD, steady state, τ 24 h, n = 7, mean (SD)): 0.0486 µg·h/mL
Cmax (Multiple ascending dose; human, plasma, oral, 100 ug, Cmax,ss, 100 µg QD, steady state, n = 7, mean (SD)): 5.15 ng/mL
Tmax (Multiple ascending dose; human, plasma, oral, 100 ug, Tmax,ss, 100 µg QD, steady state, n = 7, median (min – max)): 1.5 h
AUC (Multiple ascending dose; human, plasma, oral, 300 ug, AUC0-τ,ss, 300 µg QD, steady state, τ 24 h, single subject): 0.181 µg·h/mL
Cmax (Multiple ascending dose; human, plasma, oral, 300 ug, Cmax,ss, 300 µg QD, steady state, single subject): 17.6 ng/mL
Tmax (Multiple ascending dose; human, plasma, oral, 300 ug, Tmax,ss, 300 µg QD, steady state, single subject): 4 h
SAEs recorded (healthy subjects; any doses tested): no SAEs
Vital signs, ECGs, safety laboratory tests (healthy subjects; any single dose level): no clinically significant safety issues
Abdominal pain, subjects (%) (healthy subjects; single oral dose 30 µg, n = 6): 0
Flushing, subjects (%) (healthy subjects; single oral dose 30 µg, n = 6): 0
Headache, subjects (%) (healthy subjects; single oral dose 30 µg, n = 6): 2 (33.3%)
Nausea, subjects (%) (healthy subjects; single oral dose 30 µg, n = 6): 0
Number of AEs reported (healthy subjects; single oral dose 30 µg, n = 6): 2
Pain in jaw, subjects (%) (healthy subjects; single oral dose 30 µg, n = 6): 0
Total (%) subjects with at least one AE (healthy subjects; single oral dose 30 µg, n = 6): 2 (33.3%)
Vomiting, subjects (%) (healthy subjects; single oral dose 30 µg, n = 6): 0
Abdominal pain, subjects (%) (healthy subjects; single oral dose 50 µg, n = 6): 1 (16.7%)
Flushing, subjects (%) (healthy subjects; single oral dose 50 µg, n = 6): 0
Headache, subjects (%) (healthy subjects; single oral dose 50 µg, n = 6): 5 (83.3%)
Nausea, subjects (%) (healthy subjects; single oral dose 50 µg, n = 6): 1 (16.7%)
Number of AEs reported (healthy subjects; single oral dose 50 µg, n = 6): 11
Pain in jaw, subjects (%) (healthy subjects; single oral dose 50 µg, n = 6): 2 (33.3%)
Total (%) subjects with at least one AE (healthy subjects; single oral dose 50 µg, n = 6): 5 (83.3%)
Vomiting, subjects (%) (healthy subjects; single oral dose 50 µg, n = 6): 0
Abdominal pain, subjects (%) (healthy subjects; single oral dose 100 µg, n = 6): 1 (16.7%)
Flushing, subjects (%) (healthy subjects; single oral dose 100 µg, n = 6): 1 (16.7%)
Headache, subjects (%) (healthy subjects; single oral dose 100 µg, n = 6): 5 (83.3%)
Nausea, subjects (%) (healthy subjects; single oral dose 100 µg, n = 6): 2 (33.3%)
Number of AEs reported (healthy subjects; single oral dose 100 µg, n = 6): 17
Pain in jaw, subjects (%) (healthy subjects; single oral dose 100 µg, n = 6): 3 (50.0%)
Total (%) subjects with at least one AE (healthy subjects; single oral dose 100 µg, n = 6): 6 (100%)
Vomiting, subjects (%) (healthy subjects; single oral dose 100 µg, n = 6): 2 (33.3%)
Tolerability of the 200 µg single dose (healthy subjects; single oral dose 200 µg): not at 200 µg due to AEs of nausea and vomiting
Flushing, subjects (%) (healthy subjects; single oral dose 200 µg, n = 6): 1 (16.7%)
Headache, subjects (%) (healthy subjects; single oral dose 200 µg, n = 6): 5 (83.3%)
Nausea, subjects (%) (healthy subjects; single oral dose 200 µg, n = 6): 3 (50.0%)
Number of AEs reported (healthy subjects; single oral dose 200 µg, n = 6): 21
Pain in jaw, subjects (%) (healthy subjects; single oral dose 200 µg, n = 6): 1 (16.7%)
Total (%) subjects with at least one AE (healthy subjects; single oral dose 200 µg, n = 6): 6 (100%)
Vomiting, subjects (%) (healthy subjects; single oral dose 200 µg, n = 6): 6 (100%)
Tolerated single dose (healthy subjects; single oral dose, IR capsule, healthy subjects): up to 100 µg
Abdominal pain, subjects (%) (healthy subjects; [9]): 3 (12.5%)
Flushing, subjects (%) (healthy subjects; [9]): 2 (8.3%)
Headache, subjects (%) (healthy subjects; [9]): 17 (70.8%)
Nausea, subjects (%) (healthy subjects; [9]): 6 (25.0%)
Number of AEs reported (healthy subjects; [9]): 51
Pain in jaw, subjects (%) (healthy subjects; [9]): 6 (25.0%)
Total (%) subjects with at least one AE (healthy subjects; [9]): 19 (79.2%)
Vomiting, subjects (%) (healthy subjects; [9]): 8 (33.3%)

Reference: paper PMC7238799 (Pulmonary Circulation, 2020)
